Measurements as given in paper PMC8041090 (SLAS discovery : advancing life sciences R & D, 2016).

Assays:
PP4C = settings: read-out: IC50, PP4C; ref [4],[6]; cited from earlier work
PP2AC = settings: read-out: IC50, PP2AC; ref [4],[6]; cited from earlier work
PP5C [1] = settings: read-out: IC50, PP5C; ref [4],[6]; cited from earlier work
PP1C [2] = settings: read-out: IC50, PP1C; ref [4],[6]; cited from earlier work
PP5C [3] = molecular target: T1, PP5C (Homo sapiens, UniProt P53041); assay: PP5C OMFP FLINT inhibition assay, 1536-well uHTS format; assay type: biochemical
T1 sequence (P53041 1-499): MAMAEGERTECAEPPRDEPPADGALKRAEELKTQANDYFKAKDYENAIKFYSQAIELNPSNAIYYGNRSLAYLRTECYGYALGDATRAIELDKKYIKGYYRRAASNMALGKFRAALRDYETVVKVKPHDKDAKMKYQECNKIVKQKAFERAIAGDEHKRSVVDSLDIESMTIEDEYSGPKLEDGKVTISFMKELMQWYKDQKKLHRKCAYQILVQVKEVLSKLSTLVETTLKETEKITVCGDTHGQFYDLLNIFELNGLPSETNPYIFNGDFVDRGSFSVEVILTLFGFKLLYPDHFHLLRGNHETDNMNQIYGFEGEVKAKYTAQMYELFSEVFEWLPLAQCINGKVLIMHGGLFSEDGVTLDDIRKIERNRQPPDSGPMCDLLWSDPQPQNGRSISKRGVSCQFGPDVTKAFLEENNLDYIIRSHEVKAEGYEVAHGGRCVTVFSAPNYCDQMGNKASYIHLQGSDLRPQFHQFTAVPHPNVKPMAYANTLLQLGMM

PP1C [4] = molecular target: PP1C (Homo sapiens, UniProt P62136); assay: Radiolabeled phosphoprotein substrate confirmation assay; assay type: biochemical
Sequence of PP1C (Homo sapiens, UniProt P62136) (P62136 whole entry): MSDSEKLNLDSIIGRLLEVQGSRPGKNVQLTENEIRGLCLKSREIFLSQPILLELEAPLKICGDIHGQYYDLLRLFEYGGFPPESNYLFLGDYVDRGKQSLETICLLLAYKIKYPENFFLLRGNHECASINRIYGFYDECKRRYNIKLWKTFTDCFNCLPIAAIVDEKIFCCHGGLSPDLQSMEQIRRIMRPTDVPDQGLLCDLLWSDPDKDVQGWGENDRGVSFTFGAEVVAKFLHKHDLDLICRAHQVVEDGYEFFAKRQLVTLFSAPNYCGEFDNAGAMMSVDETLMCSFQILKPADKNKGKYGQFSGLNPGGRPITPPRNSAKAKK
Method in brief: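 Purified PP1C catalytic subunit (working stock kept at −20 °C in tris with 50% glycerol, 2 mM DTT, 0.1 mg/mL BSA, 2 mM MnCl₂) was assayed in single tubes against [³²P]- or [³³P]-phosphorylase A in HEPES pH 7.0 PP1C buffer (BSA, Triton X-100, DTT, ascorbate, MnCl₂). Liberated labelled orthophosphate was quantified and expressed as percentage of DMF-vehicle control activity; serial dilutions, n = 3.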

In the case of C[C@@](O)(/C=C/[C@H]1CC=CC(=O)O1)[C@@H](C[C@@H](O)\C=C/C=C\C=C\CO)OP(=O)(O)O [fostriecin], the IC50 (PP4C) is listed as less than 0.002 µM, the IC50 (PP2AC) is listed as less than 0.002 µM and the IC50 (PP5C [1]) is listed as greater than 70 µM. The IC50 (PP1C [2]) was greater than 70 µM.

Compound C[C@@]12C(=O)OC(=O)[C@]1(C)[C@H]1CC[C@@H]2O1 [cantharidin] has an IC50 (PP5C [3]) of 0.52 µM.

Compound COc1ccc(NC(=O)C2C3CCC(O3)C2C(=O)O)c(OC)c1 (stereo not drawn) [SID 93617938, 3-{[(2,4-dimethoxyphenyl)amino]carbonyl}−7-oxabicyclo[2.2.1]heptane-2-carboxylic acid] has an IC50 (PP1C [4]) of 18.9 µM.
